Experimental data as given in publication PMC4264455 (British Journal of Cancer, 2014).

What was measured:
[1] = system: QTc intervals; test: ECG analysis; assay type: in vivo, human
Summary of the method: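 After dose level 1, patients with QTc ⩾460 ms at baseline, congenital long QT or QT-affecting medication were excluded. 12-lead ECGs were taken immediately before and after each infusion on days 1, 4, 8 and 11 of cycle 1, with a confirmatory ECG within 48 h of any abnormality. QT was machine-recorded with Bazett correction. At 27.0 mg m−2, 24-h ambulatory ECG started immediately after the cycle 1 infusion. An independent cardiologist reviewed all tracings.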

[2] = system: CDK6; conditions: ref Squires et al, 2009; cited from earlier work
[3] = system: patients with advanced refractory solid tumours or non-Hodgkin's lymphoma; test: Phase I dose escalation: safety, tolerability, DLT and adverse events; assay type: in vivo, human

## O=C(NC1CCNCC1)c1n[nH]cc1NC(=O)c1c(Cl)cccc1Cl [AT7519, N-(4-piperidinyl)-4-(2,6-dichlorobenzoylamino)-1H-pyrazole-3-carboxamide]
[1]; among the 24 patients with baseline QTc ⩽450 ms
  patients with transient QTc increases: 10 patients
[1]; serial ECGs, 24-h ambulatory ECG in five patients at the RP2D level
  QTc prolongation: no clinically significant QTc prolongations
[2]
  IC50: 0.17 µM
[3]; 14.4 mg m^−2 (n=5)
  ALP elevation: No. of patients with AEs of any grade: 3 No. of patients
  AST elevation: No. of patients with AEs of any grade: 2 No. of patients
  Anaemia: No. of patients with AEs of any grade: 5 No. of patients
  Anorexia: No. of patients with AEs of any grade: 0 No. of patients
  Creatinine elevation: No. of patients with AEs of any grade: 1 No. of patients
  Diarrhoea: No. of patients with AEs of any grade: 0 No. of patients
  Fatigue: No. of patients with AEs of any grade: 0 No. of patients
  Hyperglycaemia (random): No. of patients with AEs of any grade: 0 No. of patients
  Infection without neutropenia: No. of patients with AEs of any grade: 0 No. of patients
  Lymphopenia: No. of patients with AEs of any grade: 4 No. of patients
  Mucositis: No. of patients with AEs of any grade: 0 No. of patients
  Nausea: No. of patients with AEs of any grade: 1 No. of patients
  Neutropenia: No. of patients with AEs of any grade: 0 No. of patients
  Thrombocytopenia: No. of patients with AEs of any grade: 0 No. of patients
  Vomiting: No. of patients with AEs of any grade: 1 No. of patients
[3]; 21.6 mg m^−2 (n=7)
  ALP elevation: No. of patients with AEs of any grade: 5 No. of patients
  AST elevation: No. of patients with AEs of any grade: 2 No. of patients
  Anaemia: No. of patients with AEs of any grade: 6 No. of patients
  Anorexia: No. of patients with AEs of any grade: 1 No. of patients
  Creatinine elevation: No. of patients with AEs of any grade: 1 No. of patients
  Diarrhoea: No. of patients with AEs of any grade: 2 No. of patients
  Fatigue: No. of patients with AEs of any grade: 4 No. of patients
  Hyperglycaemia (random): No. of patients with AEs of any grade: 1 No. of patients
  Infection without neutropenia: No. of patients with AEs of any grade: 1 No. of patients
  Lymphopenia: No. of patients with AEs of any grade: 5 No. of patients
  Mucositis: No. of patients with AEs of any grade: 3 No. of patients
  Nausea: No. of patients with AEs of any grade: 2 No. of patients
  Neutropenia: No. of patients with AEs of any grade: 0 No. of patients
  Thrombocytopenia: No. of patients with AEs of any grade: 1 No. of patients
  Vomiting: No. of patients with AEs of any grade: 1 No. of patients
[3]; 27.0 mg m^−2 (n=15)
  ALP elevation: No. of patients with AEs of any grade: 7 No. of patients
  AST elevation: No. of patients with AEs of any grade: 9 No. of patients
  Anaemia: No. of patients with AEs of any grade: 12 No. of patients
  Anorexia: No. of patients with AEs of any grade: 2 No. of patients
  Creatinine elevation: No. of patients with AEs of any grade: 1 No. of patients
  Diarrhoea: No. of patients with AEs of any grade: 3 No. of patients
  Fatigue: No. of patients with AEs of any grade: 10 No. of patients
  Hyperglycaemia (random): No. of patients with AEs of any grade: 9 No. of patients
  Infection without neutropenia: No. of patients with AEs of any grade: 3 No. of patients
  Lymphopenia: No. of patients with AEs of any grade: 13 No. of patients
  Mucositis: No. of patients with AEs of any grade: 11 No. of patients
  Nausea: No. of patients with AEs of any grade: 6 No. of patients
  Neutropenia: No. of patients with AEs of any grade: 4 No. of patients
  Thrombocytopenia: No. of patients with AEs of any grade: 6 No. of patients
  Vomiting: No. of patients with AEs of any grade: 4 No. of patients
[3]; 32.4 mg m^−2 (n=5)
  ALP elevation: No. of patients with AEs of any grade: 5 No. of patients
  AST elevation: No. of patients with AEs of any grade: 3 No. of patients
  Anaemia: No. of patients with AEs of any grade: 5 No. of patients
  Anorexia: No. of patients with AEs of any grade: 1 No. of patients
  Creatinine elevation: No. of patients with AEs of any grade: 2 No. of patients
  Diarrhoea: No. of patients with AEs of any grade: 0 No. of patients
  Fatigue: No. of patients with AEs of any grade: 3 No. of patients
  Hyperglycaemia (random): No. of patients with AEs of any grade: 2 No. of patients
  Infection without neutropenia: No. of patients with AEs of any grade: 2 No. of patients
  Lymphopenia: No. of patients with AEs of any grade: 5 No. of patients
  Mucositis: No. of patients with AEs of any grade: 3 No. of patients
  Nausea: No. of patients with AEs of any grade: 4 No. of patients
